pIC50: −log10 of the molar value. The source made the active and inactive calls. The rule behind the calls is not given here.
Columns and labels:
[1] = Clearance in dog assessed as liver blood flow at 0.5 mg/kg,iv; assay type: ADME, organism-based, Canis lupus familiaris; settings: in vivo
[2] = target: T1, ATPase family AAA domain-containing protein 2 (Homo sapiens, UniProt Q6PL18); assay: Displacement of biotinylated JQ1 from ATAD2 bromodomain (unknown origin) incubated for 20 mins by AlphaLISA assay
T1 sequence (Q6PL18 whole entry): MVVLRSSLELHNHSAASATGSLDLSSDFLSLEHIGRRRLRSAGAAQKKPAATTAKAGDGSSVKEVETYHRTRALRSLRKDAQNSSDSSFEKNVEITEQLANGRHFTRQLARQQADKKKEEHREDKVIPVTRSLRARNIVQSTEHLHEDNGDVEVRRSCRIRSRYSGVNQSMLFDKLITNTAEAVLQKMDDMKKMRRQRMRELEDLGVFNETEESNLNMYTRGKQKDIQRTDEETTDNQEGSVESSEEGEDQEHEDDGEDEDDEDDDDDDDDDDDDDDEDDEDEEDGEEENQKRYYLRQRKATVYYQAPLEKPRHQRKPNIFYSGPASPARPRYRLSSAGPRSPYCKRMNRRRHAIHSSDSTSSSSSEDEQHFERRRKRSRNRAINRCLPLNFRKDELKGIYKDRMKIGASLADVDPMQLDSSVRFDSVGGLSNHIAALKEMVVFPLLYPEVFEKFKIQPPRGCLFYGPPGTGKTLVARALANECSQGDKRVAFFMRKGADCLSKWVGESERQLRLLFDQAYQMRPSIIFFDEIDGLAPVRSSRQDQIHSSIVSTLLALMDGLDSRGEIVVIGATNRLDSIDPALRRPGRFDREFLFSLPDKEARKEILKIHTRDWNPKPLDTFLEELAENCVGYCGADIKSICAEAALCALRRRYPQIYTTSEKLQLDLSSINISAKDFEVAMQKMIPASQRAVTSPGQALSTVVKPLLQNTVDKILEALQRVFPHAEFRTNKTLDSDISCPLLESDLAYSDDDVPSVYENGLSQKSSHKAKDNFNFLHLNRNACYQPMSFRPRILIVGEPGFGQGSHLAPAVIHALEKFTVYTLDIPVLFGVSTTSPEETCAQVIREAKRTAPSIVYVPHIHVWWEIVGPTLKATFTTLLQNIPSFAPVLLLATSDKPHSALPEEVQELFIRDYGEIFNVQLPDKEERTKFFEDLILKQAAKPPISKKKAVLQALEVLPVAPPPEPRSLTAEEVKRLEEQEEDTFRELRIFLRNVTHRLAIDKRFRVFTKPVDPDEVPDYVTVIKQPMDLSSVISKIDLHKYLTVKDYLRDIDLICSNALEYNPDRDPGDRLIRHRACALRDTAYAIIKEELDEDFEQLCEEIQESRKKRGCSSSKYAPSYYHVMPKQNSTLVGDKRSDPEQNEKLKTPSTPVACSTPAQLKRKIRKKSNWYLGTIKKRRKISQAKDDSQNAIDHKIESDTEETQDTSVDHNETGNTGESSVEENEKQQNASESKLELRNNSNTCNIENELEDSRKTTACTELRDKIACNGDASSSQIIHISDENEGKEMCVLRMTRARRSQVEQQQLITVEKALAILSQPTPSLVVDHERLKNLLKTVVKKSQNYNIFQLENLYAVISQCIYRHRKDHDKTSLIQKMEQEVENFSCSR

CREB-binding protein = CREB-binding protein (Homo sapiens, UniProt Q92793); assay: Binding affinity to CBP bromodomain (unknown origin) incubated for 60 mins by TR-FRET assay
[3] = Toxicity in rat assessed as GI mucosal erosion at 2 to 20 mg/kg,po QD consecutive for 14 days followed by 2 weeks recovery period; assay type: organism-based; settings: in vivo, 336 h, dose 2-20 mg/kg, time 14 day
Method in brief: (§1)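 Oral suspension given once daily for 14 consecutive days (rat 2, 6, 20 mg/kg; dog 2, 4, 6 mg/kg) in dose range-finding and GLP repeat-dose studies, GLP arms with an added 2-week recovery period; histopathology and clinical pathology findings recorded.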

[4] = target: SWI/SNF-related matrix-associated actin-dependent regulator of chromatin subfamily A member 4 (Homo sapiens, UniProt P51532); assay: Binding affinity to BRG1 bromodomain (unknown origin) incubated for 60 mins by TR-FRET assay
[5] = Intrinsic clearance in rat liver microsomes; assay type: ADME, Microsome
[6] = Toxicity in dog assessed as lymphoid depletion at 2 to 6 mg/kg,po QD consecutive for 14 days followed by 2 weeks recovery period; assay type: organism-based, Canis lupus familiaris; settings: in vivo, 336 h, dose 2-6 mg/kg, time 14 day; method in brief: as §1
[7] = Half life in human patient with progression lymphoma at 300 mg,po QD consecutively for 14 days; assay type: ADME; settings: in vivo, time 14 day
[8] = Cmax in mouse at 30 mg/kg,po; assay type: ADME, organism-based; parameters: dose 30 mg/kg, route po; settings: in vivo
[9] = Half life in dog plasma at 0.5 mg/kg,iv; assay type: ADME, organism-based, Canis lupus familiaris
[10] = Toxicity in dog assessed as GI mucosal ulceration at 2 to 6 mg/kg,po QD consecutive for 14 days followed by 2 weeks recovery period; assay type: organism-based, Canis lupus familiaris; settings: in vivo, 336 h, dose 2-6 mg/kg, time 14 day; method in brief: as §1
MV4-11 [11] = assay: Antitumor activity against human MV4-11 cells xenografted in BALB/c mouse assessed as tumor growth inhibition at 60 mg/kg,po QD for 28 days; assay type: functional; settings: MV4-11, 672 h, time 28 day, read-out: TGI
Method in brief: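 Single-agent efficacy in MV-4-11 AML mouse xenograft. Tumor volume (mm3) and percent body-weight change were tracked over the treatment days.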

[12] = Volume of distribution at steady state in dog at 0.5 mg/kg,iv; assay type: ADME, organism-based, Canis lupus familiaris; settings: in vivo, read-out: Vdss
[13] = Protein binding in dog plasma; assay type: ADME, cell-free, Canis lupus familiaris; settings: read-out: PPB (converted)
[14] = Toxicity against BALB/c mouse plasma xenografted with human MV4-11 cells assessed as body weight loss at 30 mg/kg,po BID for 28 days; assay type: organism-based; settings: in vivo, 672 h, time 28 day
Method in brief: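 Body weight change (%) followed in MV-4-11 AML mouse xenograft during 28 days of oral single-agent dosing (30 mg/kg once or twice daily, 60 mg/kg once daily), vehicle PO BID as control.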

[15] = Toxicity against BALB/c mouse plasma xenografted with human MV4-11 cells assessed as body weight loss at 10 mg/kg,sc BID in presence of doxorubicin at 2 mg/kg,iv BIW for 28 days; assay type: organism-based; settings: in vivo, 672 h, time 28 day
Method in brief: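 MV-4-11 acute myeloid leukemia mouse xenograft; BET inhibitor given subcutaneously 10 mg/kg twice daily, doxorubicin 2 mg/kg IV twice weekly, alone or combined, for 28 days; body weight change (%) tracked over treatment against vehicle.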

[16] = Toxicity in dog assessed as GI mucosal erosion at 2 to 6 mg/kg,po QD consecutive for 14 days followed by 2 weeks recovery period; assay type: organism-based, Canis lupus familiaris; settings: in vivo, 336 h, dose 2-6 mg/kg, time 14 day; method in brief: as §1
[17] = Total clearance in rat at 1 mg/kg,iv; assay type: ADME, organism-based; settings: in vivo
MV4-11 [18] = assay: Antitumor activity against human MV4-11 cells xenografted in BALB/c mouse assessed as slower tumor regrowth after drug therapy removal at 10 mg/kg,sc BID in presence of doxorubicin at 2 mg/kg,iv BIW for 28 days; assay type: functional, organism-based; settings: time 28.0 day
[19] = Unbound AUC in mouse at 10 mg/kg,sc; assay type: ADME, organism-based; settings: in vivo
[20] = Intrinsic clearance in mouse liver microsomes; assay type: ADME, Microsome; settings: read-out: CLH
[21] = Unbound clearance in dog at 0.5 mg/kg,iv; assay type: ADME, organism-based, Canis lupus familiaris; settings: in vivo

Sequence of CREB-binding protein (Q92793 whole entry): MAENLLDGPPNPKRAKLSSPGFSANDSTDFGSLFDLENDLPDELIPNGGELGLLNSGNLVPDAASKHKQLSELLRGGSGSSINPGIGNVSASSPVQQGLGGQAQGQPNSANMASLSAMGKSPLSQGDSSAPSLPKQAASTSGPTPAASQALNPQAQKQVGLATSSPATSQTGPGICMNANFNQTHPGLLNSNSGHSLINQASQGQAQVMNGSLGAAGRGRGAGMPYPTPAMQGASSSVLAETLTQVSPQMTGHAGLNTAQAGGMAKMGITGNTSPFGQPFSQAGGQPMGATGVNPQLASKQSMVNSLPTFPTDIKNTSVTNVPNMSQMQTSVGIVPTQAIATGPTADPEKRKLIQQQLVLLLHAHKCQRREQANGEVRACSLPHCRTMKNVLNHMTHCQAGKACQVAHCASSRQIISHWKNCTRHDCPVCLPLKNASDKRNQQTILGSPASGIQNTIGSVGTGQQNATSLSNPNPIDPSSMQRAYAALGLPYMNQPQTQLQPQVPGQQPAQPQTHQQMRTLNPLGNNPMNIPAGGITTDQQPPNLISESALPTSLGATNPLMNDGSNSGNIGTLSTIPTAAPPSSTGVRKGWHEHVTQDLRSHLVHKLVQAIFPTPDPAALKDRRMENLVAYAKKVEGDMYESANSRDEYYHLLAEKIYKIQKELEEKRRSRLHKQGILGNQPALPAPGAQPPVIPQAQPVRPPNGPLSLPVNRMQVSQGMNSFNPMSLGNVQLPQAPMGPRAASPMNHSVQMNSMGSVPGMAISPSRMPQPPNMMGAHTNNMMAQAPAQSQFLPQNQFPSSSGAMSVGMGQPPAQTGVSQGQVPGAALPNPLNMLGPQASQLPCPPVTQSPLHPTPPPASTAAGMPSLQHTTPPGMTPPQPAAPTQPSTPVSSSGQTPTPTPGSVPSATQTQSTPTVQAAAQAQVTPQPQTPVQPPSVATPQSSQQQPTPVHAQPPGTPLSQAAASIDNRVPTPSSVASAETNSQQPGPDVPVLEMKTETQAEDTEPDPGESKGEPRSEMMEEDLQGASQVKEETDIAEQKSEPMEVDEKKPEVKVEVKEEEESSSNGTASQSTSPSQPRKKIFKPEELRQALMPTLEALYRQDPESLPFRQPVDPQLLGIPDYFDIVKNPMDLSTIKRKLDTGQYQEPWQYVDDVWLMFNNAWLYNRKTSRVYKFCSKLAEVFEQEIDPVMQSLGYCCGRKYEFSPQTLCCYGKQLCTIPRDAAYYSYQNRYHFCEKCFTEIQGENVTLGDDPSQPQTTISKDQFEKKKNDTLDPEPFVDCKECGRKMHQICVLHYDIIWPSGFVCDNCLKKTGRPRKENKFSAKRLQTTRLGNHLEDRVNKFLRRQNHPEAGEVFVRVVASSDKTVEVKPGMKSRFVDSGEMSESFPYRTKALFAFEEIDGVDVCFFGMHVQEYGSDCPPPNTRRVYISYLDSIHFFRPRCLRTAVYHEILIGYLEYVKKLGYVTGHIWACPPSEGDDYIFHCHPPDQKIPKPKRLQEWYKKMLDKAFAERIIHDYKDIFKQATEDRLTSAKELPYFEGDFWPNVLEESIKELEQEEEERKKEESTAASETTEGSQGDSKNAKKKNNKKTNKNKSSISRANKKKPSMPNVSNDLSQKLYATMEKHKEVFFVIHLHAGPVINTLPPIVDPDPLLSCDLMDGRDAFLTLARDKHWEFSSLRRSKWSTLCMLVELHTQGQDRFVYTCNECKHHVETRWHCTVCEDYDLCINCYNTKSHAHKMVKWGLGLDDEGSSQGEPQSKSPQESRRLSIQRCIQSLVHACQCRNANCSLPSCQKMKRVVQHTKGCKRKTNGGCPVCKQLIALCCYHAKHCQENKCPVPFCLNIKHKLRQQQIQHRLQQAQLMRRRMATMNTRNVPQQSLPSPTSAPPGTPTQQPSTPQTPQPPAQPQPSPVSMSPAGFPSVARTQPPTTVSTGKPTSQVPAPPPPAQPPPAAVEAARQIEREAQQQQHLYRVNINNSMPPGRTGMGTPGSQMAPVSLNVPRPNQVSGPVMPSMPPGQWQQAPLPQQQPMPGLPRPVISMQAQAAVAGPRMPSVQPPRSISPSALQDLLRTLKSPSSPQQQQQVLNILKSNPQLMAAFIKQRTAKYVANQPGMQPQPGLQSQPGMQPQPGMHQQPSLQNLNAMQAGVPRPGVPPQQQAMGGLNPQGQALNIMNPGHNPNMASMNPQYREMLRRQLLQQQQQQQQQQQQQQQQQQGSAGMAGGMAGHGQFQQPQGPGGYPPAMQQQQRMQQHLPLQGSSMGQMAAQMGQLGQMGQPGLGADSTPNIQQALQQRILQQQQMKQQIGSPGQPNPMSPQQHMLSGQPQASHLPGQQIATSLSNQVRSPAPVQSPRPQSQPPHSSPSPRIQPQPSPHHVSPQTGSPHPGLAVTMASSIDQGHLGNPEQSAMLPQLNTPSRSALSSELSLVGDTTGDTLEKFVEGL
Sequence of SWI/SNF-related matrix-associated actin-dependent regulator of chromatin subfamily A member 4 (P51532 whole entry): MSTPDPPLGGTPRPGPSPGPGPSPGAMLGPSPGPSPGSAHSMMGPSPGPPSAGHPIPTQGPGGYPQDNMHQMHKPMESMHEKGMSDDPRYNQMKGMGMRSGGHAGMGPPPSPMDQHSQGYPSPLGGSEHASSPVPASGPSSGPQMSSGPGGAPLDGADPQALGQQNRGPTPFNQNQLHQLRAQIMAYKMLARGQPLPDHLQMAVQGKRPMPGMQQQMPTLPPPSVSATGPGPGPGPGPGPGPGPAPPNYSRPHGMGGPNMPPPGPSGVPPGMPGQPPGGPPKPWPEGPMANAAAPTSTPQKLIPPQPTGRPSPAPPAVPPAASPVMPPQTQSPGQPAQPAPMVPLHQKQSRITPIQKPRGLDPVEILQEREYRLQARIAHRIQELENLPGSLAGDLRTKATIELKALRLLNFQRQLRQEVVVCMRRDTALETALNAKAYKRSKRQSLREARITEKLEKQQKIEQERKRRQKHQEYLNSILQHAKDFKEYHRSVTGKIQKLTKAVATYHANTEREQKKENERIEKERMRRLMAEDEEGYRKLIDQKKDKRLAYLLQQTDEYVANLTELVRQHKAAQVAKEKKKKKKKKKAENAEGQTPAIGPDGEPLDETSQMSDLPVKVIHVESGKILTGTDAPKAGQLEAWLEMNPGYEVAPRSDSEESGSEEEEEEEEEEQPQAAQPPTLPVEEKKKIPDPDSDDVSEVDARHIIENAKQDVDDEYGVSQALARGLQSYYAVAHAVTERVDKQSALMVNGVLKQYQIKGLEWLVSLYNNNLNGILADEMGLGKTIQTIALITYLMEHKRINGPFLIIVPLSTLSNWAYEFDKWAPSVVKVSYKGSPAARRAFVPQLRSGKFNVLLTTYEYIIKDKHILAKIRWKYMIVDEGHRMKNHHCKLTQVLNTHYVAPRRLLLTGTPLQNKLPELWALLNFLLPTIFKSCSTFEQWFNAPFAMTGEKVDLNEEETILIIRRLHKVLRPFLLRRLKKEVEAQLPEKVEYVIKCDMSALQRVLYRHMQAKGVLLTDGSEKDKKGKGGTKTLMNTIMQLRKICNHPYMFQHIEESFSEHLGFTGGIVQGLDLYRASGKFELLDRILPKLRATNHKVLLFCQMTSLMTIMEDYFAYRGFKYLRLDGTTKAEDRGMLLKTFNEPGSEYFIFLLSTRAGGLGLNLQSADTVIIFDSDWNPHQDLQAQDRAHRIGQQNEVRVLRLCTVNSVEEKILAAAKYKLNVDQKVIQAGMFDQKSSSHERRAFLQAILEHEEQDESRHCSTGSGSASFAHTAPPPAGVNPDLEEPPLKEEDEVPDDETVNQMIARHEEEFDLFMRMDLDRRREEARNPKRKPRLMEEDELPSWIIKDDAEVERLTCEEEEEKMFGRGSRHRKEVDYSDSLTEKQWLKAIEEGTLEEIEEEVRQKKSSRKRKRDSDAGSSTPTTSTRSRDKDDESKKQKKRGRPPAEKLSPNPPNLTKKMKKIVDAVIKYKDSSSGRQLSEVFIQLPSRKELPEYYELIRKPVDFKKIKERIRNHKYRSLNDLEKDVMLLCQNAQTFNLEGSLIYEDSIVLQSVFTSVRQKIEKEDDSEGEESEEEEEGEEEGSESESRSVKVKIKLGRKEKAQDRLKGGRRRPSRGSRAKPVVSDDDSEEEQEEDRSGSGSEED

For `Cc1noc2c1-c1ccccc1C(c1ccc(Cl)cc1)=N[C@H]2CC(N)=O` [PELABRESIB], the QH [1] was 6%, the pIC50 [2] was less than 4.10 and the pIC50 (CREB-binding protein) was less than 4.70. The Activity [3] was “Toxic”, the pIC50 [4] was less than 4.70 and the predicted hepatic clearance (CLH) [5] was 21 mL/min/kg. For the same molecule, the Activity [6] was “Toxic”, the half-life [7] was 23 h and the Cmax [8] was 24 µM. For the same molecule, the half-life [9] was 9 h, the Activity [10] was “Toxic” and the inhibition in vivo at 60 mg/kg (MV4-11 [11]) was 74%. For the same molecule, the Vd [12] was 1.2 L/kg, the fraction unbound [13] was 0.04 and the Activity [14] was “Non-Toxic”. The Activity [15] was “Non-Toxic”, the Activity [16] was “Toxic” and the clearance [17] was 20 mL/min/kg. The Activity (MV4-11 [18]) was “Active”, the fAUC [19] was 1.5 µM·h and the predicted hepatic clearance [20] was 30 mL/min/kg. The CL free [21] was 46.7 mL/min/kg.
